Assay results taken from ChEMBL document CHEMBL1129350, “Hypoxia-selective antitumor agents. 13. Effects of acridine substitution on the hypoxia-selective cytotoxicity and metabolic reduction of the bis-bioreductive agent nitracrine N-oxide” (J Med Chem, 1996).

How the values were obtained:
CHO-AA8 [1] = experiment: Inhibitory activity against aerobic growth of AA8 cells.; type: functional, cell-based; conditions: Cricetulus griseus
Method in brief: (§1)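 Growth inhibition: 200 log-phase AA8 or 300 UV4 cells were seeded per well. One day later they were exposed to drug for 18 h under aerobic conditions (5% CO₂) in αMEM with 5% fetal calf serum. Cell mass was measured as protein by methylene blue staining 72–78 h after drug removal. IC50 is the concentration reducing cell mass to 50% of the mean of eight controls on the same plate. HF is IC50(AA8)/IC50(UV4).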

[2] = Air/N2 ratio = C10(air)/C10(nitrogen)
Method in brief: (§2)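 Plateau-phase AA8 cells at 10⁶/mL in magnetically stirred 10 mL suspensions in αMEM with 5% fetal calf serum, continuously gassed with 5% CO₂ in air or N₂. Cells and drug solutions were pre-equilibrated under the gas phase for 60 min before mixing, then exposed for 1 h. Clonogenic survival was read as plating efficiency. C10 is the concentration lowering plating efficiency to 10% of concurrent untreated controls. The air/N₂ ratio is C10(air)/C10(N₂).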

[3] = Inhibitory activity against aerobic growth of UV4cells, Hypersensitivity factor is the ratio of IC50(AA8) to IC50(UV4).; type: functional; method in brief: as §1
CHO-AA8 [4] = experiment: Concentration needed to reduce cell survival to 10% of control values, using 1 hour exposure of plateau phase AA8 cells at 10e6 cells/ml; type: functional, Cricetulus griseus; method in brief: as §2
Mus musculus = experiment: Maximum tolerated ip dose for male C3H/HeN mice.; type: functional
Method in brief: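 Compounds formulated in water, injected ip at 0.01 mL/g into male C3H/HeN mice (20–25 g); groups of six mice, dose increments of 1.33-fold, observed 28 days. MTD taken as highest dose causing no deaths or unacceptable morbidity.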

[5] = Spheroid resistance factor which is defined as the ratio C10 (intact)/ C10 (dissociated) EMT6 cells; type: functional
Method in brief: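 EMT6/Ak spheroids were grown in αMEM with 10% FBS in spinner flasks to about 1000–1400 μm diameter. For dissociated cells, spheroids were treated with pronase 0.5 mg/mL and DNAase I 1 mg/mL for 30 min at 37 °C, washed, then exposed to drug for 1 h. Intact spheroids were exposed at 1 spheroid/mL in stirred vials for 1 h before dissociation and plating. Both exposures used about 2 × 10⁵ cells/mL, 5% CO₂/20% O₂, 37 °C. C10 was interpolated from at least four concentrations per survival curve. SRF is C10(intact)/C10(dissociated). Results are mean ± SEM of independent experiments.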

EMT6 (Mus musculus) = experiment: Concentration resulting in 10% survival in dissociated EMT6 spheroid cell suspension

Compound | IC50 (CHO-AA8 [1]) | Ratio [2] | Ratio [3] | C10 (CHO-AA8 [4]) | MTD (Mus musculus) | Ratio [5] | C10 (EMT6 (Mus musculus))
COc1cc(OC)c2nc3ccccc3c(NCCC[N+](C)(C)[O-])c2c1[N+](=O)[O-] | 1960 µM | 1.2 | 0.9 | 20000 µM | 800 µM/kg |  | 
COc1ccc([N+](=O)[O-])c2c(NCCC[N+](C)(C)[O-])c3ccccc3nc12 | 130 µM | 1250 | 43 | 15700 µM | 100 µM/kg | 1.9 | 300 µM
Cc1ccc([N+](=O)[O-])c2c(NCCC[N+](C)(C)[O-])c3ccccc3nc12 | 5.4 µM | 150 | 29 | 47 µM | 15 µM/kg |  | 
Cc1cccc2c(NCCC[N+](C)(C)[O-])c3c([N+](=O)[O-])ccc(C)c3nc12 | 6.8 µM | 54 | 32 | 60 µM | 15 µM/kg |  | 
COc1cccc2c(NCCCN(C)C)c3c([N+](=O)[O-])ccc(OC)c3nc12 | 0.51 µM | 14 | 11 | 47 µM | 100 µM/kg |  | 
Cc1cccc2c(NCCCN(C)C)c3c([N+](=O)[O-])ccc(C)c3nc12 | 0.19 µM | 11 | 22 | 9.6 µM | 20 µM/kg |  | 
CN(C)CCCNc1c2ccccc2nc2cccc([N+](=O)[O-])c12 [NITRACRINE] |  | 5.1 | 15 | 0.4 µM | 0.3 µM/kg | 10.7 | 0.11 µM
COc1cc(OC)c2nc3ccccc3c(NCCCN(C)C)c2c1[N+](=O)[O-] | 47 µM | 2.3 | 1.3 | 500 µM | 300 µM/kg |  | 
COc1cccc2c(NCCC[N+](C)(C)[O-])c3c([N+](=O)[O-])ccc(OC)c3nc12 | 150 µM | 2770 | 14 | 59000 µM | 450 µM/kg |  | 
Cc1ccc([N+](=O)[O-])c2c(NCCCN(C)C)c3ccccc3nc12 | 0.053 µM | 6.9 | 13 | 1.5 µM | 0.2 µM/kg |  | 
COc1ccc2nc3ccccc3c(NCCC[N+](C)(C)[O-])c2c1[N+](=O)[O-] | 84 µM |  |  | >300 µM | 300 µM/kg |  | 
COc1ccc([N+](=O)[O-])c2c(NCCCN(C)C)c3ccccc3nc12 | 0.47 µM | 11 | 14 | 16 µM | 15 µM/kg | 7.7 | 1.7 µM
C[N+](C)([O-])CCCNc1c2ccccc2nc2cccc([N+](=O)[O-])c12 | 2.7 µM | 820 | 15 | 61 µM | 15 µM/kg | 7 | 1.9 µM
COc1ccc2nc3ccccc3c(NCCCN(C)C)c2c1[N+](=O)[O-] | 2.9 µM |  | 4.6 | >60 µM |  |  | 
